Measurements from different studies.
Cell line: HCT-116
Read-out: cell growth or viability

| Structure (SMILES) | technique | time | IC50 |
| --- | --- | --- | --- |
| O=[N+]([O-])c1cc(Br)c(O)c(C=NNc2ccc(Cl)cc2)c1 | MTT | 24 h | 16.6 µM |
| O=C1C(=Nc2cccc(Cl)c2)c2ccccc2N1Cc1ccc([N+](=O)[O-])cc1 | MTT | 48 h | 0.84 µM |
| COc1cccc2c1C(=O)c1c(O)c3c(c(O)c1C2=O)C[C@@](O)(C(=O)CO)C[C@@H]3O[C@H]1C[C@H](N)[C@H](O)[C@H](C)O1 | MTT | 72 h | 0.2 µM |
| Cc1ccc(CN2C(=O)C(=Nc3cccc(Cl)c3)c3ccccc32)cc1 | MTT | 48 h | 1.05 µM |
| FC(F)(F)c1ccc(-c2cc(COc3cc(C(F)(F)F)nc4ccccc34)on2)cc1 | MTS | 72 h | > 100 µM |
| FC(F)(F)c1ccc(-c2noc(-c3nn(Cc4ccc(Cl)cc4Cl)c4ccccc34)n2)cc1 |  | 48 h | 137 µM |
| O=C(CSc1nc2ccccc2s1)N/N=C/c1ccc(OCC(=O)Nc2ccc(Br)cc2)cc1 | MTS | 72 h | > 100 µM |
| Cc1ccc(NC(=O)Cn2cc(COc3ncnc4[nH]cnc34)nn2)c(C)c1 | MTT |  | > 100 µM |
| O=C1CS/C(=N\c2cc(C(F)(F)F)ccc2-c2nnc(N3C(=O)CS/C3=N\c3cc(O)cc(Br)c3)s2)N1c1cc(O)cc(Br)c1 | MTT |  | 78.1 µM |
| COc1cccc(NC(=S)N/N=C/c2cccc3cc4ccccc4nc23)c1 | MTT | 48 h | 49.6 µM |
| O=C(C=Cc1cccs1)c1ccc(OCCCOc2ccc(C(=O)C=Cc3cccs3)cc2)cc1 | MTT | 48 h | 30.7 µM |
| N#Cc1ccc(-c2cc(CNc3cccc4cccnc34)on2)cc1 | MTS | 72 h | > 100 µM |
| CC(C)CNC(=S)N/N=C/c1cccc2cc3ccccc3nc12 | MTT | 48 h | > 50 µM |
| COc1ccc(N(Cc2csc(-c3ccccc3)n2)C(=O)CCCCCC(=O)NO)cc1 | MTT | 72 h | 1.12 µM |
| Cc1cc(NS(=O)(=O)c2ccc(NC(=O)/C(C#N)=C/c3cccnc3)cc2)no1 | MTT | 48 h | > 200 µM |
| COc1ccc2c(-c3nc(-c4ccccc4)no3)nn(Cc3ccncc3)c2c1 |  | 48 h | 10.8 µM |
| Cc1cc(Cn2ccnc2)nn1C | MTT | 24 h | 241 µM |
| Cc1cc2c(C(N)=O)cccc2n1-c1nc(NCc2ccccc2)c2c(n1)NC(C)CC2 (centres unmarked) | ATP luminescence | 72 h | 0.9 µM |
| FC(F)(F)c1cc(OCc2cc(-c3ccccn3)no2)c2ccccc2n1 | MTS | 72 h | > 100 µM |
| Cc1cc2c(C(N)=O)cncc2n1-c1nc2c(c(NCc3ccccc3)n1)CCCN2 | ATP luminescence | 72 h | 1.2 µM |
| COc1cccc2c1C(=O)c1c(O)c3c(c(O)c1C2=O)C[C@@](O)(C(=O)CO)C[C@@H]3O[C@H]1C[C@H](N)[C@H](O)[C@H](C)O1 | MTT |  | 41.2 µM |
| CC(=O)O[C@@H]1[C@@H](OC(C)=O)[C@H](OC(C)=O)CO[C@H]1n1cc(Cn2c(C(C)=O)nc3ccccc32)nn1 | LDH | 48 h | 7.74 µM |

| Structure (SMILES) | technique | time | IC50 |
| --- | --- | --- | --- |
| N#Cc1ccc(-c2cc(COc3cc(=O)oc4ccccc34)on2)cc1 | MTS | 72 h | > 100 µM |
| CC(=O)O[C@@H]1[C@@H](OC(C)=O)[C@H](OC(C)=O)CO[C@H]1n1cc(Cn2c(C(=O)/C=C/c3ccc(F)cc3)nc3ccccc32)nn1 | LDH | 48 h | 9.97 µM |
| Cc1cc(NS(=O)(=O)c2ccc(NC(=O)/C(C#N)=C/c3ccc(N4CCCC4)cc3)cc2)no1 | MTT | 48 h | 98.6 µM |
| COc1cccc2c1C(=O)c1c(O)c3c(c(O)c1C2=O)C[C@@](O)(C(=O)CO)C[C@@H]3O[C@H]1C[C@H](N)[C@H](O)[C@H](C)O1 | MTT | 24 h | 1.06 µM |
| Cc1cc2c(C(N)=O)cccc2n1-c1nc2c(c(NCc3ccccc3)n1)CCCN2 | ATP luminescence | 72 h | 0.7 µM |
| O=C1CSC(=Nc2cc(C(F)(F)F)ccc2-c2nnc(N3C(=O)CSC3=Nc3ccc([N+](=O)[O-])cc3)s2)N1c1ccc([N+](=O)[O-])cc1 | MTT |  | 74.4 µM |
| O=P1(c2ccccc2)CCCCC1 | MTT | 72 h | > 100 µM |
| COc1cccc2c1C(=O)c1c(O)c3c(c(O)c1C2=O)C[C@@](O)(C(=O)CO)C[C@@H]3O[C@H]1C[C@H](N)[C@H](O)[C@H](C)O1 | ATP luminescence | 72 h | 0.98 µM |
| O=C1C(=Nc2ccccc2I)c2ccccc2N1Cc1cccc(Cl)c1 | MTT | 48 h | 4.86 µM |
| O=C(CSc1nc2ccccc2s1)N/N=C/c1ccc(OCC(=O)Nc2ccc([N+](=O)[O-])cc2)cc1 | MTS | 72 h | 52.9 µM |
| Clc1ccc(Cn2nc(-c3ncc(-c4ccccc4)s3)c3ccccc32)c(Cl)c1 |  | 48 h | 404 µM |
| CCOC(=O)c1cc(C)n(Cn2cnc3ccccc32)n1 | MTT | 24 h | 47.9 µM |
| Cc1ccc(CN2C(=O)C(=Nc3c(C(C)C)cccc3C(C)C)c3ccccc32)cc1 | MTT | 48 h | 30.9 µM |
| O=C1CS/C(=N\c2ccccc2O)N1c1nnc(-c2ccc(C(F)(F)F)cc2/N=C2\SCC(=O)N2c2ccccc2O)s1 | MTT |  | 40.5 µM |
| O=C1Nc2ccccc2C1=Nc1ccccc1Br | MTT | 48 h | > 100 µM |
| CC(C)c1ccc(/C=C2\N=C(SCC(=O)O)N(c3ccccc3)C2=O)cc1 | MTT |  | 44.3 µg/mL |
| Cc1ccc(CN2C(=O)C(=Nc3cccc(C)c3)c3ccccc32)cc1 | MTT | 48 h | 0.39 µM |
| O=C1/C(=C/c2ccc3ccccc3c2O)NC(=S)N1c1ccccc1 | MTT |  | 7.25 µg/mL |
| CC(C)c1cccc(C(C)C)c1N=C1C(=O)Nc2ccccc21 | MTT | 48 h | 4.65 µM |
| O=[N+]([O-])c1cc(Br)c(O)c(C=NNc2ccccc2)c1 | MTT | 24 h | 11.7 µM |
| FC(F)(F)c1ccc(-c2nnc(-c3nn(Cc4ccc(Cl)cc4Cl)c4ccccc34)o2)cc1 |  | 48 h | 323 µM |
| O=C1Nc2ccccc2C1=Nc1ccc(Cl)cc1 | MTT | 48 h | > 100 µM |
